Data: ChEMBL document CHEMBL5523688, “Selective targeting of human TET1 by cyclic peptide inhibitors: Insights from biochemical profiling” (Bioorg Med Chem, 2024)
Calls of active or inactive are those of the source. The rule behind the calls is not given here.

Columns and labels:
[1] = target: Methylcytosine dioxygenase TET2 (Homo sapiens, UniProt Q6N021); test: Inhibition of N-terminal His-tagged recombinant human TET2 catalytic domain LCIdel mutant (D1129 to G1936 residues with Y1481 to N1843 replaced by 3 x GGGGS linker) expressed in Escherichia coli BL21 (DE3) using 5-methylcytosine as substrate preincubated for 10 mins followed by substrate and DNA-cofactor addition measured after 10 mins by Alphascreen assay
[2] = target: T1, Methylcytosine dioxygenase TET1 (Homo sapiens, UniProt Q8NFU7); test: Inhibition of FLAG-tagged human TET1 catalytic domain (E1418 to V2136 residues) expressed in doxycycline induced human U2OS cells assessed as reduction in 5-hydroxymethylcytosine level at 30 to 100 uM incubated for 24 hrs by immunofluorescence assay; type: cell-based; conditions: dose 30-100 µM
T1 sequence (Q8NFU7 whole entry, the tested form may be a part): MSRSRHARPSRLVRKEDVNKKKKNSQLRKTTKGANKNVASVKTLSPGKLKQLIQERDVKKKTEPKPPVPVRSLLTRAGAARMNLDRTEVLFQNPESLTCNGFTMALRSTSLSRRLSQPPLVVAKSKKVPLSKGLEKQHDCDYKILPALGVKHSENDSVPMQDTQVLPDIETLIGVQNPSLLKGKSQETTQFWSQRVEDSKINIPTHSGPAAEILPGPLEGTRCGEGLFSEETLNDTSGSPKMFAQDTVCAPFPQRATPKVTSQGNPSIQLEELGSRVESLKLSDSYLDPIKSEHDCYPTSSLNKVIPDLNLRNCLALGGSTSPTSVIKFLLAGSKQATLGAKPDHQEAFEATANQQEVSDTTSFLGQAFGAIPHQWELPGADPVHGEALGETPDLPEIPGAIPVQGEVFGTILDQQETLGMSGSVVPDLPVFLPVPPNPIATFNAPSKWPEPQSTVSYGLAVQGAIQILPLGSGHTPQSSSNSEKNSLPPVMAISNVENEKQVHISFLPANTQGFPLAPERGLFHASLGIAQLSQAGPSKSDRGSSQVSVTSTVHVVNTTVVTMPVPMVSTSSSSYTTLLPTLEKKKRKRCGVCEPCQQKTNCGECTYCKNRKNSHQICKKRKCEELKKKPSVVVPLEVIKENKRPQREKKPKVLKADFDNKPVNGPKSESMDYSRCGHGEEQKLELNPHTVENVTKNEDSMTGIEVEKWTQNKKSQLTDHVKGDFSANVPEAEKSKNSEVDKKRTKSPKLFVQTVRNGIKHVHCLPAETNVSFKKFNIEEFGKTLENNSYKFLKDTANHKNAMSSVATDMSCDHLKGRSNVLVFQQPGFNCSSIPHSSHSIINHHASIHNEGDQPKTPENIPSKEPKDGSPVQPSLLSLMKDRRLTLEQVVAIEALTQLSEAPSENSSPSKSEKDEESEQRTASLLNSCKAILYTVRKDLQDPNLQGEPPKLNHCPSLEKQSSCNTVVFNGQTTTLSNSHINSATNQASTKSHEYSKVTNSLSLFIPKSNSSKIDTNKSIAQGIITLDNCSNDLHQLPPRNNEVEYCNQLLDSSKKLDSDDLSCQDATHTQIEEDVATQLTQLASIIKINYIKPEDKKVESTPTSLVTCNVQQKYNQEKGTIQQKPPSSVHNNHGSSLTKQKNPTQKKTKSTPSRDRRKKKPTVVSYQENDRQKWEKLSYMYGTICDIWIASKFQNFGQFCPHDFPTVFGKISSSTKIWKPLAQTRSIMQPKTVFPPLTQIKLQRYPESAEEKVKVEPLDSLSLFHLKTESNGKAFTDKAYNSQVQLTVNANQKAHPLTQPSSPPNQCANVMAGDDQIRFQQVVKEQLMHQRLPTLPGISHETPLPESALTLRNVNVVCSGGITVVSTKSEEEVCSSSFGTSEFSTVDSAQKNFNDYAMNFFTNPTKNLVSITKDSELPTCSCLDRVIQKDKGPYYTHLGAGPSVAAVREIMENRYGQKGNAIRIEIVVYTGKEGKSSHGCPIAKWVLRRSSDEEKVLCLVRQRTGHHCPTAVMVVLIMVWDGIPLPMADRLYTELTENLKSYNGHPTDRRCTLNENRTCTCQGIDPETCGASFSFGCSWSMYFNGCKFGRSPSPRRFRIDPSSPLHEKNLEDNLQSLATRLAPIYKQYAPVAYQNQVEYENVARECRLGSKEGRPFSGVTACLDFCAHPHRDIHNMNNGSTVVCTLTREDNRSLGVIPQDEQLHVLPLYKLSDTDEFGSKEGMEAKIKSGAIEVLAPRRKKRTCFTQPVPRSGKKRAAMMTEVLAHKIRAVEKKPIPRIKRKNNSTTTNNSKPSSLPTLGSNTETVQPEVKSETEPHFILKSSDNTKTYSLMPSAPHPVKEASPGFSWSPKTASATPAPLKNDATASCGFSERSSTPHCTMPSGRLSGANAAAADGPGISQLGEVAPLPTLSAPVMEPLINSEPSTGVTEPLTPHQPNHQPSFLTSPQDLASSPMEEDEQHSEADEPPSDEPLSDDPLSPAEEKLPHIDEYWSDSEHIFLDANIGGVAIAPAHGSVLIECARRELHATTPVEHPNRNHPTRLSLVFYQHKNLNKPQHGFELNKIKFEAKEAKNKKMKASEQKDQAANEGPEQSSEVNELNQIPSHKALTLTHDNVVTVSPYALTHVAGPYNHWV
Method in brief: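 U2OS cells stably carrying dox-inducible FLAG-tagged TET1 catalytic domain were seeded at 5,000/well in DMEM with Tet-approved FBS (10%), penicillin/streptomycin and L-glutamine, then held 4 h at 37 °C. Induction used doxycycline 1 μg/mL alongside compound (1% DMSO final) for 24 h. Cells were fixed, permeabilised, blocked, immunostained (rabbit polyclonal oxidised-cytosine antibody 1:500, anti-FLAG 1:1000, 16 h) and DAPI-counterstained. Mean staining intensity of FLAG-TET1 cells was imaged.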

[3] = target: T1, Methylcytosine dioxygenase TET1; test: (§1) Inhibition of N-terminal 3xFlag-tagged recombinant human TET1 catalytic domain (E1418 to V2136 residues) expressed in baculovirus infected Sf9 cells using 5-methylcytosine as substrate preincubated for 10 mins followed by substrate and DNA-cofactor addition measured after 30 mins by Alphascreen assay
Method in brief: (§2)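 TET1 catalytic domain (E1418–V2136, Sf9 baculovirus) at 2 nM was preincubated 10 min with inhibitor (1% DMSO) in HEPES 50 mM pH 7.3, 150 mM NaCl, 0.1% BSA, 0.01% Tween-20. Reaction was started with ascorbate 200 µM, Fe(II) 20 µM, 2OG 20 µM and 5mC ssDNA 10 nM, run 30 min, then EDTA-quenched. Anti-5hmC antibody with AlphaScreen beads, 45–60 min, luminescence read. Three independent replicates.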

[4] = target: T2, Methylcytosine dioxygenase TET3 (Homo sapiens, UniProt O43151); test: (§3) Inhibition of recombinant human TET3 catalytic domain (E824 to I1795 residues) expressed in baculovirus infected Sf9 cells using 5-methylcytosine as substrate preincubated for 10 mins followed by substrate and DNA-cofactor addition measured after 10 mins by Alphascreen assay
[5] = target: T1, Methylcytosine dioxygenase TET1; test: Inhibition of FLAG-tagged human TET1 catalytic domain (E1418 to V2136 residues) expressed in doxycycline induced human U2OS cells assessed as reduction in 5-hydroxymethylcytosine level at 50 to 100 uM incubated for 24 hrs by immunofluorescence assay; type: cell-based; conditions: dose 50-100 µM
Method in brief: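 U2OS cells stably carrying dox-inducible FLAG-tagged TET1 catalytic domain (E1418–V2136), 5,000/well, seeded 4 h at 37 °C in DMEM with Tet-approved 10% FBS, pen/strep and L-glutamine. Doxycycline 1 µg/mL induction plus compound dosing (1% DMSO final) for 24 h. After fixation, cells were co-stained with anti-5hmC and anti-FLAG antibodies plus DAPI, then imaged. Read-out was mean 5hmC fluorescence in FLAG-positive cells.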

[6] = target: T2, Methylcytosine dioxygenase TET3; test: as §3, with “as substrate assessed as change in pIC50 preincubated for” for “as substrate preincubated for”; conditions: time 20.0 min
[7] = target: T1, Methylcytosine dioxygenase TET1; test: as §1, with “as substrate assessed as change in pIC50 preincubated for” for “as substrate preincubated for”; conditions: time 40.0 min; method in brief: as §2
[8] = test system: Methylcytosine dioxygenase TET2 (Homo sapiens), Q6N021 [UNDEFINED MUTATION]; conditions: time 20.0 min

SMILES | pIC50 [1] | inhibition [2] | IC50 ([3]; read-out: pIC50 (converted)) | IC50 ([4]; read-out: pIC50 (converted)) | inhibition [5] | IC50 ([3]; read-out: IC50) | IC50 ([4]; read-out: IC50) | deltapIC50 [6] | deltapIC50 [7] | deltapIC50 [8]
N=C(N)NCCC[C@H](NC(=O)[C@H](CCCNC(=N)N)NC(=O)[C@H](CCCNC(=N)N)NC(=O)[C@H](CCCNC(=N)N)NC(=O)[C@H](CCCNC(=N)N)NC(=O)[C@H](CCCNC(=N)N)NC(=O)[C@H](CCCNC(=N)N)NC(=O)[C@@H](N)CCCNC(=N)N)C(=O)O | 6.45 | Active | 0.251 µM | > 100 µM |  |  |  |  |  | 
CC[C@H](C)[C@@H]1NC(=O)[C@H](CC(C)C)NC(=O)[C@@H](Cc2ccc(O)cc2)NC(=O)CSC[C@H](C(=O)N[C@@H](Cc2ccc(O)cc2)C(=O)NCC(=O)N[C@@H](CCCNC(=N)N)C(=O)N[C@@H](CCCCN)C(=O)N[C@@H](CCCCN)C(=O)N[C@@H](CCCNC(=N)N)C(=O)N[C@@H](CCCNC(=N)N)C(=O)N[C@@H](CCC(N)=O)C(=O)N[C@@H](CCCNC(=N)N)C(=O)N[C@@H](CCCNC(=N)N)C(N)=O)NC(=O)[C@H](CO)NC(=O)[C@H](Cc2c[nH]cn2)NC(=O)[C@H](CCC(=O)O)NC(=O)[C@H](Cc2c[nH]c3ccccc23)NC(=O)[C@H](Cc2c[nH]c3ccccc23)NC(=O)[C@H]([C@@H](C)O)NC(=O)[C@H](Cc2ccc(O)cc2)NC(=O)[C@H](Cc2ccc(O)cc2)NC(=O)[C@H](C)NC(=O)[C@H](Cc2ccc(O)cc2)NC1=O | 6.91 |  | 0.0182 µM | 0.182 µM | Active | 0.25 µM | > 100 µM |  |  | 
CC[C@H](C)[C@@H]1NC(=O)[C@H](CC(C)C)NC(=O)[C@@H](Cc2ccc(O)cc2)NC(=O)CSC[C@@H](C(N)=O)NC(=O)[C@H](CO)NC(=O)[C@H](Cc2c[nH]cn2)NC(=O)[C@H](C)NC(=O)[C@H](Cc2c[nH]c3ccccc23)NC(=O)[C@H](Cc2c[nH]c3ccccc23)NC(=O)[C@H]([C@@H](C)O)NC(=O)[C@H](Cc2ccc(O)cc2)NC(=O)[C@H](Cc2ccc(O)cc2)NC(=O)[C@H](C)NC(=O)[C@H](Cc2ccc(O)cc2)NC1=O | 4.14 |  | 1.74 µM | > 100 µM |  |  |  | < -1.28 | -0.72 | -0.55
CC[C@H](C)[C@@H]1NC(=O)[C@H](CC(C)C)NC(=O)[C@@H](Cc2ccc(O)cc2)NC(=O)CSC[C@@H](C(N)=O)NC(=O)[C@H](CO)NC(=O)[C@H](Cc2c[nH]cn2)NC(=O)[C@H](CCC(=O)O)NC(=O)[C@H](Cc2c[nH]c3ccccc23)NC(=O)[C@H](Cc2c[nH]c3ccccc23)NC(=O)[C@H]([C@@H](C)O)NC(=O)[C@H](C)NC(=O)[C@H](Cc2ccc(O)cc2)NC(=O)[C@H](C)NC(=O)[C@H](Cc2ccc(O)cc2)NC1=O | 4.3 |  | 9.55 µM | 15.5 µM |  |  |  | -0.46 | -1.46 | -0.4
CC[C@H](C)[C@@H]1NC(=O)[C@H](CC(C)C)NC(=O)[C@@H](Cc2ccc(O)cc2)NC(=O)CSC[C@@H](C(N)=O)NC(=O)[C@H](C)NC(=O)[C@H](Cc2c[nH]cn2)NC(=O)[C@H](CCC(=O)O)NC(=O)[C@H](Cc2c[nH]c3ccccc23)NC(=O)[C@H](Cc2c[nH]c3ccccc23)NC(=O)[C@H]([C@@H](C)O)NC(=O)[C@H](Cc2ccc(O)cc2)NC(=O)[C@H](Cc2ccc(O)cc2)NC(=O)[C@H](C)NC(=O)[C@H](Cc2ccc(O)cc2)NC1=O | 4.68 |  | 0.417 µM | 6.31 µM |  |  |  | -0.08 | -0.1 | -0.02
CC[C@H](C)[C@@H]1NC(=O)[C@H](CC(C)C)NC(=O)[C@@H](Cc2ccc(O)cc2)NC(=O)CSC[C@@H](C(N)=O)NC(=O)[C@H](CO)NC(=O)[C@H](Cc2c[nH]cn2)NC(=O)[C@H](CCC(=O)O)NC(=O)[C@H](Cc2c[nH]c3ccccc23)NC(=O)[C@H](C)NC(=O)[C@H]([C@@H](C)O)NC(=O)[C@H](Cc2ccc(O)cc2)NC(=O)[C@H](Cc2ccc(O)cc2)NC(=O)[C@H](C)NC(=O)[C@H](Cc2ccc(O)cc2)NC1=O | 4.34 |  | 6.92 µM | 20.4 µM |  |  |  | -0.59 | -1.32 | -0.36
CC[C@H](C)[C@@H]1NC(=O)[C@H](CC(C)C)NC(=O)[C@@H](Cc2ccc(O)cc2)NC(=O)CSC[C@@H](C(N)=O)NC(=O)[C@H](CO)NC(=O)[C@H](Cc2c[nH]cn2)NC(=O)[C@H](CCC(=O)O)NC(=O)[C@H](Cc2c[nH]c3ccccc23)NC(=O)[C@H](Cc2c[nH]c3ccccc23)NC(=O)[C@H]([C@@H](C)O)NC(=O)[C@H](Cc2ccc(O)cc2)NC(=O)[C@H](C)NC(=O)[C@H](C)NC(=O)[C@H](Cc2ccc(O)cc2)NC1=O | 4.63 |  | 1.1 µM | 16.2 µM |  |  |  | -0.48 | -0.52 | -0.07
N=C(N)NCCC[C@H](NC(=O)[C@H](CCCNC(=N)N)NC(=O)[C@H](CCCNC(=N)N)NC(=O)[C@H](CCC(N)=O)NC(=O)[C@H](CCCNC(=N)N)NC(=O)[C@H](CCCNC(=N)N)NC(=O)[C@H](CCCCN)NC(=O)[C@H](CCCCN)NC(=O)[C@H](CCCNC(=N)N)NC(=O)CNC(=O)[C@@H](N)Cc1ccc(O)cc1)C(=O)O | 5.39 | Active | 1.15 µM | > 100 µM |  |  |  |  |  | 
CC[C@H](C)[C@@H]1NC(=O)[C@H](C)NC(=O)[C@@H](Cc2ccc(O)cc2)NC(=O)CSC[C@@H](C(N)=O)NC(=O)[C@H](CO)NC(=O)[C@H](Cc2c[nH]cn2)NC(=O)[C@H](CCC(=O)O)NC(=O)[C@H](Cc2c[nH]c3ccccc23)NC(=O)[C@H](Cc2c[nH]c3ccccc23)NC(=O)[C@H]([C@@H](C)O)NC(=O)[C@H](Cc2ccc(O)cc2)NC(=O)[C@H](Cc2ccc(O)cc2)NC(=O)[C@H](C)NC(=O)[C@H](Cc2ccc(O)cc2)NC1=O | 4.38 |  | 3.09 µM | 11 µM |  |  |  | -0.32 | -0.97 | -0.31
CC[C@H](C)[C@@H]1NC(=O)[C@H](CC(C)C)NC(=O)[C@@H](Cc2ccc(O)cc2)NC(=O)CSC[C@@H](C(N)=O)NC(=O)[C@H](CO)NC(=O)[C@H](Cc2c[nH]cn2)NC(=O)[C@H](CCC(=O)O)NC(=O)[C@H](C)NC(=O)[C@H](Cc2c[nH]c3ccccc23)NC(=O)[C@H]([C@@H](C)O)NC(=O)[C@H](Cc2ccc(O)cc2)NC(=O)[C@H](Cc2ccc(O)cc2)NC(=O)[C@H](C)NC(=O)[C@H](Cc2ccc(O)cc2)NC1=O | < 4 |  | 13.8 µM | 15.1 µM |  |  |  | -0.46 | -1.63 | < -0.7
CC[C@H](C)[C@@H]1NC(=O)[C@H](CC(C)C)NC(=O)[C@@H](Cc2ccc(O)cc2)NC(=O)CSC[C@@H](C(N)=O)NC(=O)[C@H](CO)NC(=O)[C@H](Cc2c[nH]cn2)NC(=O)[C@H](CCC(=O)O)NC(=O)[C@H](Cc2c[nH]c3ccccc23)NC(=O)[C@H](Cc2c[nH]c3ccccc23)NC(=O)[C@H]([C@@H](C)O)NC(=O)[C@H](Cc2ccc(O)cc2)NC(=O)[C@H](Cc2ccc(O)cc2)NC(=O)[C@H](C)NC(=O)[C@H](C)NC1=O | 4.22 |  | 10.7 µM | 15.8 µM |  |  |  | -0.47 | -1.51 | -0.48
CC[C@H](C)[C@@H]1NC(=O)[C@H](CC(C)C)NC(=O)[C@@H](Cc2ccc(O)cc2)NC(=O)CSC[C@@H](C(N)=O)NC(=O)[C@H](CO)NC(=O)[C@H](Cc2c[nH]cn2)NC(=O)[C@H](CCC(=O)O)NC(=O)[C@H](Cc2c[nH]c3ccccc23)NC(=O)[C@H](Cc2c[nH]c3ccccc23)NC(=O)[C@H](C)NC(=O)[C@H](Cc2ccc(O)cc2)NC(=O)[C@H](Cc2ccc(O)cc2)NC(=O)[C@H](C)NC(=O)[C@H](Cc2ccc(O)cc2)NC1=O | 4.65 |  | 2.88 µM | 5.25 µM |  |  |  | 0 | -0.94 | -0.05
